Experimental findings from ChEMBL document CHEMBL3259739, “Synthesis and structure-activity relationship of trisubstituted thiazoles as Cdc7 kinase inhibitors” (Eur J Med Chem, 2014) are described below.

Each structure is given as a SMILES string. pIC50: −log10 of the molar value. Active and inactive are the calls of the source.

Data set [1] can be described thus: Apparent permeability of the compound in pig LLC-PK1 cells. Type of data set: ADME, cell-based, Sus scrofa.
Data set [2] addresses T1, CDC7/DBF4 (Cell division cycle 7-related protein kinase/Activator of S phase kinase) (Homo sapiens, UniProt O00311). Put plainly: Inhibition of Cdc7/Dbf4 (unknown origin) using 0.047 uM of ATP as substrate by AlphaScreen assay. Type of data set: protein-complex assay. The method in brief:
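Mechanism-of-action AlphaScreen run with 6 nM Cdc7/Dbf4 and 10 nM biotinylated MCM2 substrate. […] Reaction time was 2 h. Phospho-Ser53 MCM2 was read by antibody-bound acceptor beads with streptavidin donor beads. Rates and Ki were fitted to a competitive inhibition model.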

Data set [3] addresses T1, CDC7/DBF4 (Cell division cycle 7-related protein kinase/Activator of S phase kinase). Put plainly: Inhibition of Cdc7/Dbf4 (unknown origin) using 0.023 uM of ATP as substrate by AlphaScreen assay. It is filed as protein-complex assay. In a few lines: (§1)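 AlphaScreen with 6 nM Cdc7/Dbf4 and 10 nM biotinylated His/avitag MCM2 (aa1-467) substrate. Phospho-Ser53 MCM2 detected with antibody-bound Protein A acceptor and streptavidin donor beads. Rates fitted by Michaelis–Menten and double-reciprocal plots.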
(In general: In Alpha technology, singlet oxygen from a donor bead excites a nearby acceptor bead.)

In another data set the test system is MDR1. Put plainly: Efflux ratio of permeability of the compound in pig LLC-PK1 cells expressing MDR1. Type of data set: ADME, cell-based, Sus scrofa.
Data set [4] has as its target T2, CDC7/DBF4 (Cell division cycle 7-related protein kinase/Activator of S phase kinase) (Homo sapiens) (UniProt Q9UBU7+O00311). Nature of the data set: Competitive inhibition of Cdc7/Dbf4 (unknown origin) using ATP as substrate by Michaelis-Menton/double-reciprocal plot analysis. Type of data set: protein-complex assay. In a few lines:
as §1

A short description of data set [5]: Oral bioavailability in Sprague-Dawley rat at 5 mg/kg. It is filed as ADME, organism-based. Conditions: in vivo. In a few lines:
(§2)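 Male Sprague-Dawley rats given 5 mg/kg orally in 2% HPMC, 1% Tween80, pH2 (an iv arm received 2 mg/kg in DMSO). Plasma was sampled from 0.25 to 24 h and analyzed by LC/MS.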

Data set [6] can be described thus: AUC (0 to t) in Sprague-Dawley rat at 2 mg/kg, iv. Type of data set: ADME, organism-based. On the set-up: dose 2 mg/kg, route intravenous. Particulars: plasma.
In data set [7] the target is T1, CDC7/DBF4 (Cell division cycle 7-related protein kinase/Activator of S phase kinase). Nature of the data set: Inhibition of Cdc7/Dbf4 (unknown origin) using 0.037 uM of ATP as substrate by AlphaScreen assay. Type of data set: protein-complex assay.
For data set [8] the target is unchanged. Nature of the data set: Inhibition of Cdc7/Dbf4 (unknown origin) using 27 uM of ATP as substrate by AlphaScreen assay. Type of data set: protein-complex assay.
Data set [9] concerns the target Cyclin-dependent kinase 4/cyclin D1 (Homo sapiens, UniProt P11802). Put plainly: Inhibition of CDK4/Cyclin-D1 (unknown origin) by homogeneous time-resolved fluorescence assay. Type of data set: protein-complex assay. In a few lines: (§3)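 Counter-screens by HTRF kinase assays: CDK1/Cyclin B and CDK4/Cyclin D1 in HTRF format, CDK9/Cyclin T1 with a 4eBP1 ULight substrate, and the CK2 tetramer with a TopoII ULight substrate.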

Data set [10] relates to Mus musculus. Nature of the data set: Toxicity in NCR nude mouse xenografted with human HCT116 cells assessed as appearance of moribund at 150 mg/kg, iv after 6 hrs. Type of data set: organism-based, HCT-116. Further details: dose 150 mg/kg, route intravenous. Conditions: in vivo. The method in brief:
(§4)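 Female athymic NCR/nu mice bearing subcutaneous HCT-116 xenografts (about 250 mm3) received a single iv dose in 20% HPbCD, 1% HPMC, 1% PluronicF68, pH7 (10 mg/ml); three mice per group. Tolerability was judged by observation over the 1–16 h sampling period.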

Data set [11] relates to HCT-116. Nature of the data set: Inhibition of DNA synthesis in human HCT116 cells after 2 days by BrdU incorporation assay. Type of data set: functional, cell-based. Particulars: HCT-116, 48 h.
Data set [12] relates to HCT-116. Nature of the data set: Cell cycle arrest in human HCT116 cells assessed as DNA accumulation at S/G2/M phase at 0.31 to 10 uM after 3 days using propidium iodide/RNase staining by flow cytometry. Type of data set: functional, cell-based. The method in brief: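 HCT-116 cells exposed to inhibitor for 3 d at the indicated concentrations. Cells harvested with Cell Stripper buffer, fixed in 70% ethanol, stained with propidium iodide/RNase, and DNA content analysed by flow cytometry.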
Background: In flow cytometry, cells or beads pass a laser one at a time.

Data set [13] deals with T1, CDC7/DBF4 (Cell division cycle 7-related protein kinase/Activator of S phase kinase). Nature of the data set: Inhibition of Cdc7/Dbf4 (unknown origin) using 0.111 uM of ATP as substrate by AlphaScreen assay. It is filed as protein-complex assay.
For data set [14] the target is unchanged. Nature of the data set: Inhibition of Cdc7/Dbf4 (unknown origin) using 9 uM of ATP as substrate by AlphaScreen assay. Type of data set: protein-complex assay.
The target in a further data set is CDK9/cyclin T1 (Homo sapiens, UniProt P50750). Nature of the data set: Inhibition of CDK9/Cyclin-T1 (unknown origin) by homogeneous time-resolved fluorescence assay. Type of data set: protein-complex assay. The method in brief: as §3
The target of another data set is Casein kinase II (Homo sapiens, UniProt P19784+P67870+P68400). Put plainly: Inhibition of CK2 (unknown origin) by homogeneous time-resolved fluorescence assay. Type of data set: protein-complex assay. The method in brief: as §3
Data set [15] relates to HCT-116. Put plainly: Cytotoxicity against human HCT116 cells assessed as cell viability after 2 days by Cell Titer-glo assay. It is filed as functional, cell-based. Particulars: HCT-116, 48 h. In general terms: Cellular ATP, detected with luciferase, serves as a proxy for viable cell number.
Data set [16] can be described thus: Mean residence time in Sprague-Dawley rat at 2 mg/kg, iv. It is filed as ADME, organism-based. Further details: dose 2 mg/kg, route intravenous. Particulars: in vivo.
Data set [17] has as its target Serine/threonine-protein kinase pim-1 (Homo sapiens, UniProt P11309). Put plainly: Inhibition of Pim1 (unknown origin) by homogeneous time-resolved fluorescence assay. In a few lines:
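Pim1 counter-screened biochemically with a homogeneous time-resolved fluorescence (HTRF) kinase assay.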

In data set [18] the test system is Mus musculus. Put plainly: Inhibition of Cdc7/Dbf4 in NCR nude mouse xenografted with human HCT116 cells assessed as reduction of phosphorylated MCM2 level in tumor at 50 mg/kg, iv after 16 hrs. It is filed as functional, organism-based. On the set-up: dose 50 mg/kg. Conditions: HCT-116. The method in brief: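 Female athymic NCR/nu mice, 4–6 weeks old, bearing subcutaneous HCT-116 xenografts (5 × 10^6 cells in Matrigel) grown to about 250 mm3. Single iv dose formulated in 20% HPbCD, 1% HPMC, 1% PluronicF68, pH7 at 10 mg/ml; three mice per group. Tumors were homogenized in Tris lysis buffer with protease and phosphatase inhibitors. MSD capture with total MCM2 antibody, then phospho-Ser53 or total MCM2 detection by chemiluminescence; inhibition taken from the phospho/total ratio.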

The nature of data set [19]: Tmax in Sprague-Dawley rat at 5 mg/kg, po. Conditions: in vivo. It is filed as ADME, organism-based. On the set-up: dose 5 mg/kg, route oral. The method in brief:
as §2

In data set [20] the target is Casein kinase I isoform alpha (Homo sapiens, UniProt P48729). Put plainly: Inhibition of CK1alpha (unknown origin) by TR-FRET assay. In a few lines: (§5)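 CK1 isoform inhibition measured in Lance TR-FRET kinase assays, reported as IC50.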
In data set [21] the target is Cyclin-dependent kinase 1/cyclin B1 (Homo sapiens, UniProt P06493). Nature of the data set: Inhibition of CDK1/Cyclin-B (unknown origin) by homogeneous time-resolved fluorescence assay. It is filed as protein-complex assay. The method in brief: as §3
In data set [22] the test system is Mus musculus. Nature of the data set: Toxicity in NCR nude mouse xenografted with human HCT116 cells at 50 mg/kg, iv. Type of data set: organism-based, HCT-116. Further details: dose 50 mg/kg, route intravenous. Conditions: in vivo. In a few lines: as §4
Data set [23] has as its target T1, CDC7/DBF4 (Cell division cycle 7-related protein kinase/Activator of S phase kinase). Put plainly: (§6) Inhibition of Cdc7/Dbf4 in human HCT116 cells assessed as reduction of MCM2 phosphorylation after 14 hrs. It is filed as cell-based, HCT-116. In a few lines: (§7)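 HCT-116 cells were exposed to inhibitor across a 22-point dose response for 14 h. They were then immunostained for phospho-serine MCM2 using an Alexa Fluor 488 secondary, with a Hoechst nuclear counterstain. The percentage of cells with phospho-MCM2 signal above a threshold was scored by high-content imaging, and IC50 values were derived from that.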

In data set [24] the target is T2, CDC7/DBF4 (Cell division cycle 7-related protein kinase/Activator of S phase kinase) (Homo sapiens). The data set is described as §6. Type of data set: cell-based. Conditions: HCT-116. The method in brief: as §7
Data set [25] concerns HCT-116. Nature of the data set: Induction of aberrant mitosis in human HCT116 cells at 1.25 uM after 72 hrs […]. Type of data set: functional, cell-based.
Data set [26] is described as follows: Terminal half life in Sprague-Dawley rat at 5 mg/kg, po. On the set-up: dose 5 mg/kg, route oral. It is filed as ADME, organism-based. Conditions: in vivo, read-out: beta t1/2 (converted). The method in brief: as §2
Data set [27] deals with Casein kinase I isoform delta (Homo sapiens, UniProt P48730). Put plainly: Inhibition of CK1delta (unknown origin) by TR-FRET assay. The method in brief: as §5

Broadly, the Papp is a coefficient for how fast a substance crosses the barrier. In general, pIC50 refers to −log10 of the IC50, conventionally taken in molar units. By efflux ratio is commonly meant the permeability from basolateral to apical divided by that in the opposite direction, in the common usage. Regarding `CCOC(=O)c1sc(-c2ccncc2)nc1O`, in data set [1], the apparent permeability (Papp) was ≥ 8.9 ×10⁻⁶ cm/s. Besides, the values for the pIC50 in data set [2] and in data set [3] were 6.39 and 6.52, respectively. Also, the efflux ratio in the data set with MDR1 was determined as 1. Also, the inhibition entry in data set [4] is “Active”.

By bioavailability is commonly meant dose-corrected exposure relative to a reference, in per cent. A high value points to much systemic uptake. Broadly, the AUC(0-t) is exposure summed from dosing to a finite time, without extrapolation to infinity. Low readings indicate low exposure, high ones high exposure. As a reminder, the MRT is a mean duration of stay, worked out from the concentration-time curve. One may read the Tmax as the time at which the peak concentration occurs. As a reminder, the IC90 is the point of the concentration-response curve where the effect stands at 90%. For `NC(=O)c1sc(-c2ccnc(N)n2)nc1-c1ccc(Cl)cc1Cl`, the bioavailability in data set [5] came out at 6.58%. In [6], this compound returned an AUC(0-t) of 518 ng·h/mL. For the same compound, the pIC50 in data set [7] was 7.20; in data set [8], 7.36; in [9], < 4.30; with HCT-116 [11] it was 5.59; in data set [13] it was 7.54; in data set [14] it was 7.74. Also, the pIC50 against CDK9/cyclin T1 was 6.13; on Casein kinase II, 4.54; in the data set on HCT-116 [15], 5.38; in [17] it was < 6.00; in data set [20], 6.16; in data set [21], < 4.30. The pIC50 was 6.30 in data set [23] and 7.08 in data set [27]. The Activity entry is listed as “Toxic” with Mus musculus [10] and “Non-toxic” with Mus musculus [22]. For the same compound, the result in the data set with HCT-116 [12] and in the data set with HCT-116 [25] was Active. Further, the mean residence time MRT in data set [16] came to 1.15 h. The inhibition entry with Mus musculus [18] is “inactive”. Moreover, the Tmax in [19] came out at 2.17 h. In addition, the IC90 in [24] came to 6370 nM. The half-life in data set [26] is 3.73 h.

For `COc1ccc(-c2nc(-c3ccnc(N)n3)sc2C(N)=O)c(Cl)c1`, the pIC50 in data set [9] is < 4.30; in the data set on HCT-116 [11] it was 5.16; at CDK9/cyclin T1 it was 6.14; against Casein kinase II, 4.19; in the data set with HCT-116 [15], 5.34; in data set [17] it was < 6.00. Moreover, the pIC50 in data set [20] was 6.26; in data set [21], < 4.30; in data set [23] it was 6.06; in [27], 6.98.
